# Results pooled from the literature.
# MTNR1A: Melatonin receptor type 1A (MTNR1A, Homo sapiens, UniProt P48039)
# MMP3: Stromelysin-1 (MMP3, Homo sapiens, UniProt P08254)
# FAAH: Fatty-acid amide hydrolase 1 (FAAH, Homo sapiens, UniProt O00519)
# CCKBR: Gastrin/cholecystokinin type B receptor (CCKBR, Homo sapiens, UniProt P32239)
# USP10: Ubiquitin carboxyl-terminal hydrolase 10 (USP10, Homo sapiens, UniProt Q14694)
# BDKRB1: B1 bradykinin receptor (BDKRB1, Homo sapiens, UniProt P46663)
Compound,target,test,setting,inhibition [%]
CC(C)Cn1cnc2c(N)nc3ccccc3c21,MTNR1A,"ligand displacement, radioligand",10 µM,32
COc1ccc(S(=O)(=O)N(CC(=O)NO)CC(C)C)cc1,MMP3,"enzyme activity, inhibitor",10 nM,20
COc1cc(Nc2ncc(F)c(Nc3ccc4c(n3)NC(=O)C(C)(C)O4)n2)cc(OC)c1OC,"Serine/threonine-protein kinase ULK3 (ULK3, Homo sapiens, UniProt Q6PHR2)",binding,10 µM,100
O=C(Nc1cccnn1)N1CCN([C@@H]2CCOc3cc(C(F)(F)F)ccc32)CC1,MTNR1A,ligand displacement,20 µM,16
COCCN(CCOC)C(=O)[C@@]12C[C@@H]1[C@@H](n1cnc3c(NC(C4CC4)C4CC4)nc(Cl)nc31)[C@H](O)[C@@H]2O,"5-hydroxytryptamine receptor 2C (HTR2C, Homo sapiens, UniProt P28335)","ligand displacement, radioligand",10 µM,38
CC(C)C[C@H](NC(=O)[C@H](Cc1ccccc1)NC(=O)c1cnccn1)B(O)O,"Complement C1r subcomponent (Homo sapiens, UniProt P00736)","enzyme activity, inhibitor",33 µM,44.5
O=C(Cc1c[nH]c2cc(Cl)ccc12)N1CCC(n2ccnc2)CC1,"Trypanothione synthetase (Trypanosoma cruzi, UniProt Q9GT49)","enzyme activity, inhibitor, absorbance",25 µM,6.2
CN(C(=O)Oc1nsnc1N1CCCCC1)c1cccc([N+](=O)[O-])c1,FAAH,"enzyme activity, inhibitor","10 µM, cell membranes",11
Cc1ncc(C)n2nc(/C=C/c3nc(N4CCCC4)cc(N4CCOCC4)n3)nc12,CCKBR,cell-free assay,10 µM,-16
C[C@@H](O)[C@H](N)C(=O)N1CCC[C@H]1C(=O)N1CCC[C@H]1C(=O)N[C@H](C(N)=O)[C@@H](C)O,FAAH,"enzyme activity, inhibitor",30 µM,-15
CN(C)C(=O)COC(=O)Cc1ccc(OC(=O)c2ccc(NC(=N)N)cc2)cc1,USP10,"enzyme activity, inhibitor",10 µM,2
c1ccc(C(NCCNC(c2ccccc2)c2ccccc2)c2ccccc2)cc1,"Prostaglandin G/H synthase 1 (PTGS1, Homo sapiens, UniProt P23219)","enzyme activity, inhibitor",10 µM,66
Cn1cc(-c2cccc(N3CCc4c(sc5c4CC(C)(C)C5)C3=O)c2CO)cc(Nc2ccncn2)c1=O,"Mitogen-activated protein kinase kinase kinase 8 (MAP3K8, Homo sapiens, UniProt P41279)","enzyme activity, inhibitor",1 µM,16
CCOC(=O)c1ccc(OC(=O)CCCCCNC(=N)N)cc1,USP10,"enzyme activity, inhibitor",10 µM,3
COc1cccc(N(C)C(=O)Oc2nsnc2N2CCCCC2)c1,FAAH,"enzyme activity, inhibitor","10 µM, cell membranes",17
COc1ccc(S(=O)(=O)N2CCCCC2)cc1C,BDKRB1,"ligand displacement, radioligand",10 µM,< 30
N=C(N)c1ccc2cc(OC(=O)c3ccc(N=C(N)N)cc3)ccc2c1,USP10,"enzyme activity, inhibitor",10 µM,0
C[C@H](C(=O)N[C@H]1COc2ccccc2[C@@H]1S(C)(=O)=O)c1ccc(F)cc1,CCKBR,cell-free assay,10 µM,7
CCCCc1ccc(C(=O)O)nc1,MMP3,"enzyme activity, inhibitor","1 mM, pH 6",> 80
CN(C(=O)Oc1nsnc1N1CCCCC1)c1ccc([N+](=O)[O-])cc1,FAAH,"enzyme activity, inhibitor","10 µM, cell membranes",19
CN(CCN1CCC(OC(=O)Nc2ccccc2-c2ccccc2)CC1)C(=O)c1ccc(CN2CCC(C(N)=O)CC2)cc1,BDKRB1,"ligand displacement, radioligand",1 µM,0
CN(C(=O)Oc1nsnc1N1CCCCC1)C1CCCCCCC1,FAAH,"enzyme activity, inhibitor","10 µM, cell membranes",13
CC(C)N1CCC[C@H]1CNC(=O)c1cn(C2CCCC2)c(=O)c2c1c1ccccc1n2C,BDKRB1,"ligand displacement, radioligand",10 µM,12
CN(C(=O)Oc1nsnc1N1CCCCC1)c1ccc(Cl)cc1,FAAH,"enzyme activity, inhibitor","10 µM, cell membranes",16
C#Cc1n[nH]c2c(-c3cn([C@@H](C)c4ccccc4)c(=O)[nH]c3=O)cc(F)cc12,"Aurora kinase C (AURKC, Homo sapiens, UniProt Q9UQB9)","enzyme activity, inhibitor",0.1 µM,-1.2
CCN(C(=O)Oc1nsnc1N1CCCCC1)c1ccccc1,FAAH,"enzyme activity, inhibitor","10 µM, cell membranes",24
COCc1c(-c2cc3cc(C)cc(OC)c3s2)c2c(N)ncnn2c1CN1CCNC(=O)C1,"Tyrosine-protein kinase receptor Tie-1 (TIE1, Homo sapiens, UniProt P35590)","cell-free assay, competition with immobilised ligand",1 µM,83
CN(C(=O)Oc1nsnc1N1CCCCC1)c1cccc(-c2ccccc2)c1,FAAH,"enzyme activity, inhibitor","10 µM, cell membranes",13
Cn1cc(-c2cc(F)cc(N3CCn4c(cc5c4CCCC5)C3=O)c2CO)cc(Nc2ccc(N3CCN(C4COC4)CC3)cn2)c1=O,"Aurora kinase A (AURKA, Homo sapiens, UniProt O14965)","enzyme activity, inhibitor",0.1 µM,10
Cc1cc(C)c(N(C)C(=O)Oc2nsnc2N2CCCCC2)c(C)c1,FAAH,"enzyme activity, inhibitor","10 µM, cell membranes",7
C#Cc1n[nH]c2c(-c3cn(C(C)c4ccccn4)c(=O)[nH]c3=O)cc(F)cc12 (stereo not shown),"Tyrosine-protein kinase receptor TYRO3 (TYRO3, Homo sapiens, UniProt Q06418)","enzyme activity, inhibitor",1 µM,79
